Source: ChEMBL document CHEMBL2146436, “Synthesis and pharmacological investigation of azaphthalazinone human histamine H(1) receptor antagonists” (Bioorg Med Chem, 2012)

Legend:
Histamine H1 receptor [1] = target: T1, Histamine H1 receptor (Homo sapiens, UniProt P35367); assay: Antagonist activity at human H1 receptor expressed in CHO cells assessed as inhibition of calcium mobilization by FLIPR assay; format: functional, cell-based
In short: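 Intact CHO cells expressing recombinant human H1 receptor were loaded with Fluo-4AM. Inhibition of agonist-induced calcium mobilisation was read in a plate-based FLIPR instrument and expressed as pKi, with the number of determinations given.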

Histamine H3 receptor = Histamine H3 receptor (Homo sapiens, UniProt Q9Y5N1); assay: Antagonist activity at human H3 receptor expressed in CHO cells assessed as inhibition of histamine-induced GTPgamma[S] binding by scintillation proximity assay; format: functional, cell-based
Histamine H3 receptor, sequence (Q9Y5N1 whole entry): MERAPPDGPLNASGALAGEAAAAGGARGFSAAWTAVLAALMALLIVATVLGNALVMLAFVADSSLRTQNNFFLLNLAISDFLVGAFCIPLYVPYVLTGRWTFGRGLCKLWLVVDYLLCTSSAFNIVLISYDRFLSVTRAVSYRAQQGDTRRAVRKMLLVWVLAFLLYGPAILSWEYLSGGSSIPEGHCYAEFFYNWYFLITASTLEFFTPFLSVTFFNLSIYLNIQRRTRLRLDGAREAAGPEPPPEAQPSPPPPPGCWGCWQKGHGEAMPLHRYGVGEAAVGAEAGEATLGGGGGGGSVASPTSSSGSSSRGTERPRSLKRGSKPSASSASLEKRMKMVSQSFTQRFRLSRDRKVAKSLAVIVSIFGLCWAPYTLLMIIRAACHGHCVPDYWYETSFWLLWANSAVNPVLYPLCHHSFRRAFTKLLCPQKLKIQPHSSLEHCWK

[2] = target: T2, Alpha-1A adrenergic receptor (Homo sapiens, UniProt P35348); assay: Antagonist activity at human adrenergic alpha1A receptor expressed in rat fibroblasts by plate-based calcium imaging; format: functional
T2 sequence (P35348 whole entry): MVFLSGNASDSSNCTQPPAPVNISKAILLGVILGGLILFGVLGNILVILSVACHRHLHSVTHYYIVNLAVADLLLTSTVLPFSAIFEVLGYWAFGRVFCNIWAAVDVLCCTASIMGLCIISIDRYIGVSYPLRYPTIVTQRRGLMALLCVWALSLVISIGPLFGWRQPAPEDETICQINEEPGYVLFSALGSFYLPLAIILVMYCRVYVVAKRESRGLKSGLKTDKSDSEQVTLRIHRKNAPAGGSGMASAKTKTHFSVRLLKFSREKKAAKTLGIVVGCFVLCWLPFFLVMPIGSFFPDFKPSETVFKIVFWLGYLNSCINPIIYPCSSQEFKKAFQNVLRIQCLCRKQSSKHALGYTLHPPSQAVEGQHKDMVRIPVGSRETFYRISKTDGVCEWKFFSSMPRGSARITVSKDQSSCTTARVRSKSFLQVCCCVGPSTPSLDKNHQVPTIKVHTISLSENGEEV

[3] = Lipophilicity, log D of compound at pH 7.4; format: physicochemical; conditions: buffer
[4] = target: T3, Alpha-1B adrenergic receptor (Homo sapiens, UniProt P35368); assay: Antagonist activity at human adrenergic alpha1B receptor expressed in rat fibroblasts by plate-based calcium imaging; format: functional
T3 sequence (P35368 whole entry): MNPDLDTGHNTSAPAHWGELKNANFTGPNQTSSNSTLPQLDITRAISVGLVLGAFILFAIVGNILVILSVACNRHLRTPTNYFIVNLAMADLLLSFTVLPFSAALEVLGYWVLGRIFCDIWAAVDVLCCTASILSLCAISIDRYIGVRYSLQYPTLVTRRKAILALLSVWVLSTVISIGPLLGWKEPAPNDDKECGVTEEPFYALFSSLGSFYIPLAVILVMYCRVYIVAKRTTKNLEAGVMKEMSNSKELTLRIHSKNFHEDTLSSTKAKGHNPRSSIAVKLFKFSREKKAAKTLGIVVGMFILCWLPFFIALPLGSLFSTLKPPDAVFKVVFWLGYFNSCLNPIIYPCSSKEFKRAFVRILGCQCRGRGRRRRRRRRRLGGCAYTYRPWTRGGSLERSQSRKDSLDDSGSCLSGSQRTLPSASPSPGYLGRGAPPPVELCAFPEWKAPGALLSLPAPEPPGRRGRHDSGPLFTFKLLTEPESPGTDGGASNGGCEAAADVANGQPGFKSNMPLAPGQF
In short: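 Plate-based calcium imaging in intact Rat1 fibroblast cells expressing the α1B adrenoceptor. Antagonist affinity is expressed as pKi, with the number of determinations given.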

Histamine H1 receptor [5] = target: T1, Histamine H1 receptor; assay: Antagonist activity against human CHO cells H1 receptor at 100 nM after 30 mins by FLIPR assay; format: functional, cell-based; conditions: read-out: pA2 (converted)
In short: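 Modified lower-throughput FLIPR assay in CHO cells expressing recombinant human H1. Histamine concentration–response curves were run without antagonist and with a single 100 nM antagonist concentration after 30 min incubation. EC50 values came from a four-parameter logistic fit. pA2 = log(DR−1) − log[B], where DR is the ratio of the EC50 with antagonist to the control EC50. Values are mean ± SEM, with SD given when n<3.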

CHO [6] = assay: Selectivity ratio of pKi for human H3 receptor expressed in CHO cells to pKi for human adrenergic alpha1B receptor expressed in rat fibroblast; format: cell-based
In short: (§1)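 Ratio of two pKi values. The H3 pKi comes from membranes of CHO cells transfected with cloned human H3, read as reduction of histamine-stimulated GTPγS binding by scintillation proximity detection. The α1A or α1B pKi comes from intact Rat1 fibroblast cells expressing that receptor, read by plate-based calcium imaging.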

[7] = target: Voltage-gated inwardly rectifying potassium channel KCNH2 (Homo sapiens, UniProt Q12809); assay: Displacement of [3H]dofetilide from human ERG
Voltage-gated inwardly rectifying potassium channel KCNH2, sequence (Q12809 whole entry): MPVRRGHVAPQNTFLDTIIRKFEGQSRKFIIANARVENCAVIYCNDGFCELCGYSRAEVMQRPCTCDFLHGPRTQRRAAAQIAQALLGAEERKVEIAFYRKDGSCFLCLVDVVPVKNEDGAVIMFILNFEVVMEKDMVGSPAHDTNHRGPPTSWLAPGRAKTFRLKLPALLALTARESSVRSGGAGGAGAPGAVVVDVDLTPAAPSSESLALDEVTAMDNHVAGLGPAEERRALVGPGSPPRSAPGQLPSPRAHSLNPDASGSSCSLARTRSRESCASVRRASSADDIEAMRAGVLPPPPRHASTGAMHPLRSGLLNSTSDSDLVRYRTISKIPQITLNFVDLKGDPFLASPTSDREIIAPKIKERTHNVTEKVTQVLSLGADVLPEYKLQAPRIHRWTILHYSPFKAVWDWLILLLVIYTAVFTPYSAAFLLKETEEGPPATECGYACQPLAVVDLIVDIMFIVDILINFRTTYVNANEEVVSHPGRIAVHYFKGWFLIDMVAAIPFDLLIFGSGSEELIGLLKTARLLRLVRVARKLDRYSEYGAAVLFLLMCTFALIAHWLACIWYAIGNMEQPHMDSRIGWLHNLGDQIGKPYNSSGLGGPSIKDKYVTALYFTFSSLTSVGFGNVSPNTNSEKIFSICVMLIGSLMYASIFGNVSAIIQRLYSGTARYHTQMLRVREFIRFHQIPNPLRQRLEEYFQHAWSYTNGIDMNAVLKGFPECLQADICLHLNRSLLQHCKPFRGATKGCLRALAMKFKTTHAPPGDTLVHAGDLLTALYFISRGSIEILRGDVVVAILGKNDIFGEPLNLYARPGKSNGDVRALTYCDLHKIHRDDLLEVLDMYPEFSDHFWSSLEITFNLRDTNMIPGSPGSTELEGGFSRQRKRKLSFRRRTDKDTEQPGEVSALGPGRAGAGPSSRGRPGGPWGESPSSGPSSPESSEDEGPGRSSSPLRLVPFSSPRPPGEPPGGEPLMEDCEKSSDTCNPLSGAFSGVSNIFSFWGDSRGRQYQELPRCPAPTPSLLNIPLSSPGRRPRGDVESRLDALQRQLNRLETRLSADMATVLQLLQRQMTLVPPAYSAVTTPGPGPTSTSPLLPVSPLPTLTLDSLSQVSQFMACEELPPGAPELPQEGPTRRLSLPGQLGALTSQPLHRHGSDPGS

CHO [8] = assay: Selectivity ratio of pKi for human H3 receptor expressed in CHO cells to pKi for human H1 receptor expressed in CHO cells; format: cell-based
In short: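 Ratio of two pKi values. The H3 pKi comes from membranes of CHO cells transfected with cloned human H3 receptor, read as reduction of histamine-stimulated GTPγS binding by scintillation proximity detection. The H1 pKi comes from intact CHO cells expressing recombinant human H1, read as inhibition of agonist-induced calcium mobilisation (Fluo-4AM dye, FLIPR plate-based imaging).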

CHO [9] = assay: Selectivity ratio of pKi for human H3 receptor expressed in CHO cells to pKi for human adrenergic alpha1A receptor expressed in rat fibroblast; format: cell-based; in short: as §1

T1 sequence (P35367 whole entry): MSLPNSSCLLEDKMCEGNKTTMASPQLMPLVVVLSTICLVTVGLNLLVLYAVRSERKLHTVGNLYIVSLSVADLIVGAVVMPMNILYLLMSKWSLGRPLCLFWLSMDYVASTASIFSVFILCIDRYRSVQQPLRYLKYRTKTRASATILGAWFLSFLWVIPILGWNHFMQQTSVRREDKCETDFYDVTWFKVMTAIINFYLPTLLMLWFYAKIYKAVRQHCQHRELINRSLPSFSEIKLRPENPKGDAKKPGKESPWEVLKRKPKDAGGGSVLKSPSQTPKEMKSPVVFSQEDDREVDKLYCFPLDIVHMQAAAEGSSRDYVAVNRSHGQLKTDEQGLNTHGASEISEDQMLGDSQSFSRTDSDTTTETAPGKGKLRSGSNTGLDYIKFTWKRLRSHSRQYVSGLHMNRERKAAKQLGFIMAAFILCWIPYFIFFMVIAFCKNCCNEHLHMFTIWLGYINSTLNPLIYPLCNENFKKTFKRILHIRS

Row | Ki (Histamine H1 receptor [1]) [nM] | Ki (Histamine H3 receptor) [nM] | Ki [2] [nM] | logD [3] | Ki [4] [nM] | Kb (Histamine H1 receptor [5]) [nM] | Compound | Ratio pKi (CHO [6]) | IC50 [7] [nM] | Ratio pKi (CHO [8]) | Ratio pKi (CHO [9])
1 | 0.162 | 437 | 31.6 | 3 | 10 | 0.1 | CN1CCC[C@@H]1Cn1nc(Cc2ccc(Cl)cc2)c2ccccc2c1=O |  |  |  | 
2 | 0.513 | 398 | 20 | 3.3 | 12.6 |  | COCCN1CCC[C@@H]1Cn1nc(Cc2ccc(Cl)cc2)c2ccccc2c1=O |  |  |  | 
3 | 0.347 | 398 | 12.6 | 1.9 |  | 0.316 | CN1CCC[C@@H]1Cn1nc(Cc2ccc(Cl)cc2)c2cnccc2c1=O |  |  |  | 
4 | 17.4 | 0.562 | 31.6 |  | 39.8 | 1 | O=c1c2ccncc2c(Cc2ccc(Cl)cc2)nn1C[C@H]1CCCN1CCCCc1ccc(OCCCN2CCCCCC2)cc1 | 10 | 158 | 2.7 | 10
5 | 0.316 | 316 | 200 | 2.7 | 50.1 | 0.316 | CN1CCC[C@@H]1Cn1nc(Cc2ccc(Cl)cc2)c2ncccc2c1=O |  |  |  | 
6 | 1.29 | 631 | 398 | 1.7 | 251 | 3.98 | CN1CCC[C@@H]1Cn1nc(Cc2ccc(Cl)cc2)c2nccnc2c1=O |  |  |  | 
7 | 0.398 | 631 | 6.31 | 3.2 | 7.94 | 0.1 | CCCCN1CCC[C@@H]1Cn1nc(Cc2ccc(Cl)cc2)c2cnccc2c1=O | 10 | 50.1 | 2.7 | 10
8 |  |  |  | 3.2 |  |  | O=c1c2ccccc2c(Cc2ccc(Cl)cc2)nn1C[C@H]1CCCN1CCCCc1ccc(OCCCN2CCCCCC2)cc1 [GSK-1004723] |  |  |  | 
9 | 0.537 |  | 158 | 2.9 | 39.8 |  | COCCN1CCC[C@@H]1Cn1nc(Cc2ccc(Cl)cc2)c2ncccc2c1=O |  |  |  | 
10 | 0.355 |  | 631 | 1.7 | 158 | 0.501 | CN1CCC[C@@H]1Cn1nc(Cc2ccc(Cl)cc2)c2cccnc2c1=O |  |  |  | 
11 |  | 148 |  | 2.3 |  |  | CN1CCCC(n2nc(Cc3ccc(Cl)cc3)c3ccccc3c2=O)CC1 (centres undefined) [AZELASTINE] |  |  |  | 
12 | 1 | 631 | 316 | 2.1 | 316 | 0.794 | COCCN1CCC[C@@H]1Cn1nc(Cc2ccc(Cl)cc2)c2cccnc2c1=O |  |  |  | 
13 | 0.251 |  |  | 2.7 | 10 | 0.251 | COCCN1CCC[C@@H]1Cn1nc(Cc2ccc(Cl)cc2)c2cnccc2c1=O |  |  |  | 
14 | 0.692 | 398 | 20 | 2.2 |  | 2.51 | CN1CCC[C@@H]1Cn1nc(Cc2ccc(Cl)cc2)c2ccncc2c1=O |  |  |  | 
15 | 0.631 | 631 | 100 | 2.8 | 100 | 0.316 | CCCCN1CCC[C@@H]1Cn1nc(Cc2ccc(Cl)cc2)c2cccnc2c1=O |  |  |  | 
16 | 0.912 | 437 |  | 3.1 |  | 0.0398 | CCCCN1CCC[C@@H]1Cn1nc(Cc2ccc(Cl)cc2)c2ccccc2c1=O |  |  |  | 
17 | 0.631 | 631 | 50.1 | 3.4 | 20 |  | CCCCN1CCC[C@@H]1Cn1nc(Cc2ccc(Cl)cc2)c2ncccc2c1=O |  |  |  | 
